Assay outcomes as filed in PubChem.
ROMK mod: ROMK potassium channel modulators, primary screen, cell-based, thallium flux, MLSMR library. B-score at 10 µM. Tet-inducible ROMK, thallium flux fluorescence; actives lie on both sides. hit rate 2% among 130,000. ATP-sensitive inward rectifier potassium channel 1 (Homo sapiens), P48048;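 active means signal ratio slope over the read window, or its plate-corrected B-score, at least 3 SD from the plate mean, either direction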;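 further: B-score of the F/F0 ratio slope over 7 to 12 s after thallium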
Target sequence (P48048 whole entry, looked up): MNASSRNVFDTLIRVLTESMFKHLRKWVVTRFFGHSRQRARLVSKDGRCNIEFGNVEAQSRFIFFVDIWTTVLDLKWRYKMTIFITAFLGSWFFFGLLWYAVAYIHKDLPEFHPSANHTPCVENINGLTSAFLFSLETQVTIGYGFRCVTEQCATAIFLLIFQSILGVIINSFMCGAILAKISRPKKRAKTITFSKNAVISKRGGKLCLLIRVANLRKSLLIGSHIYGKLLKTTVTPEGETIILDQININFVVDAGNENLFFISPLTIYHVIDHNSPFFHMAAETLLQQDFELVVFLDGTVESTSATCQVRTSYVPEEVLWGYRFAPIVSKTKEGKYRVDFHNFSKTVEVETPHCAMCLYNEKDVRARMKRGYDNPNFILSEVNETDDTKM
RBBP9 inhibitor: human RBBP9 inhibitors, primary screen, biochemical, fluorescence polarization, FP-Rh probe, HTS | recombinant RBBP9 | Serine hydrolase RBBP9 (Homo sapiens), O75884 | inhibition, % at 7.94 µM | hit rate 0.2% among 220,000;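 active means inhibition above the campaign mean of all tested compounds plus 3 SD, cut at about 14% in these data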;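 further: plate controls were DMSO wells with RBBP9 for no effect and wells lacking RBBP9 protein for full effect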
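Controls: DMSO-treated enzyme wells and wells lacking RBBP9 | Material: RBBP9 protein | Technique: Fluorescence polarization | Replication: Single well per compound, no replicates | Buffer or medium: Tris-NaCl-Pluronic buffer, pH 8.0 | Timing: 30 min compound preincubation, 45 min probe labeling, 25 °C | Read-out basis: Percent inhibition from mP, scaled between DMSO and no-protein wells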
NCF1 inh: p47phox/p22phox peptide binding inhibitors, primary screen, biochemical, uHTS, NADPH oxidase regulatory subunit; inhibition, % at 24.7 µM; hit rate 0.53% among 220,000; AID 1274, 2008; fluorescence polarization, 2 h; Neutrophil cytosol factor 1 (Homo sapiens), P14598;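 active means inhibition above about 30%, limit read from the data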;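 further: 0% = p47phox with labelled peptide and 100% = labelled peptide alone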
14-3-3 Bad inh: inhibitors of 14-3-3 zeta/Bad binding, primary screen, biochemical, TR-FRET, bovine 14-3-3 zeta; hit rate 0.71% among 220,000; inhibition, % at 21.7 µM; TR-FRET 14-3-3zeta/Dy647-pBad peptide displacement, 1 h; 14-3-3 protein zeta/delta (Bos taurus), P63103;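 active means inhibition above about 70%, limit read from the data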;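 further: 0% = full 14-3-3 plus peptide FRET controls and 100% = background without 14-3-3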
Target sequence (P63103 whole entry, looked up): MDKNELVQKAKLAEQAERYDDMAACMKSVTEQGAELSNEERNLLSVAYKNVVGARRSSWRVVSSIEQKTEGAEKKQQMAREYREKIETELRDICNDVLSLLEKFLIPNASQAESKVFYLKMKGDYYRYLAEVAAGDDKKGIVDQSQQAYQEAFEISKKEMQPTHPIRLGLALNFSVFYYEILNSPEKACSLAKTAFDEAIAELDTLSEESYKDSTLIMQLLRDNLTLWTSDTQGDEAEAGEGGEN
KCC2 mod: KCC2 cotransporter modulators, thallium flux, primary screen, cell-based, HEK293 KCC2, FluoZin-2 fluorescence, MLSMR; Solute carrier family 12 member 5 (Homo sapiens), Q9H2X9; KCC2 cells, thallium flux FluoZin-2 fluorescence; B-score of Tl+ flux slope (higher = more flux/activation; lower = inhibition) at 10 µM; hit rate 2.2% among 190,000;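 active means thallium flux slope and its plate-corrected score both differing from the plate sample mean at a set confidence after two filtering rounds, in either direction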;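 further: slope of fluorescence scaled to starting intensity during 10 to 20 s after thallium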
WT yeast gro inh: growth inhibition of WT strain, primary screen, mitochondrial fusion inhibitor project, WT and mutant strains, chemical genetic; inhibition, % at 10 µM; AID 1362, 2008; hit rate 2.1% among 190,000; mitochondrial fusion phenotypic screen; in the data active means inhibition above about 58%; tested in S. cerevisiae
An asterisk follows results filed as active; . = no result shown; + = active, no number; [ ] = dose if it differs, or a comment. Compounds with a hit are over-represented: about 5.8% of the library has one in this group of screens.

SMILES	ROMK mod	RBBP9 inhibitor	NCF1 inh	14-3-3 Bad inh	KCC2 mod	WT yeast gro inh
CCN(CC)S(=O)(=O)c1ccc(/C=C/C(=O)Nc2cccc(F)c2)cc1	.	-23	-16	-8	0.23	-15
COc1ccccc1CNC(=O)C1CC(c2ccc([N+](=O)[O-])cc2)=NO1 (centres undefined)	.	3	-11	11	0.48	33
COc1ccccc1NC(=O)C(=O)N/N=C/c1ccc([N+](=O)[O-])s1	0.17	-9	27	84*	0.16	13
Oc1ccccc1/C=N/Nc1cc(N2CCCC2)nc(N2CCCC2)n1	.	-2	-9	-13	-1	74*
Cc1ccc(C(O)c2nc3ccccc3n2C(C)C)cc1 (centres undefined)	.	-5	71*	7	.	-4
c1cncc(-c2nc3ccccc3[nH]2)c1	.	-10	1	-1	-0.054	21
Cc1ccc(N=C(N)N=C(N)N)c(C)c1	.	7	-8	1	1	.
CS(=O)(=O)Nc1ccccc1C(=O)Nc1cccc(Cl)c1	.	-5	-8	77*	-0.082	6
O=C(CNCc1ccccc1Cl)Nc1ccccc1N1CCCCC1	0.54	-4	-12	35	.	80*
O=C(CN(c1ccc2c(c1)OCCO2)S(=O)(=O)c1ccccc1)NCc1ccc(Cl)cc1	-1.4	-8	-10	3	-1.8	14
COc1ccccc1OCCCCCc1c(C)n[nH]c1C	.	-4	-8	72*	-0.59	-5
CCNc1nc(NC(C)(C)C)nc(SCC(N)=O)n1	0.23	6	12	-1	0.13	3
Cc1cccc(S(=O)(=O)c2c(N)n(Cc3ccco3)c3nc4ccccc4nc23)c1	-2.9*	-5	-103	-13	-5.5*	15
N#C/C(=C\c1cccc(NC(=O)c2ccccc2Cl)c1)C(=O)NCCc1ccccc1	.	-2	-25	8	-0.51	84*
CCn1c(-c2nn(-c3ccccc3)ccc2=O)n[nH]c1=S	-0.34	13	7	-4	0.57	-12
COc1cc2cc(C(=O)O)n(C)c2c(OC)c1OC	0.095	-8	60*	0	0.89	-8
CC(C)Cc1nc(N2CCN(C(=O)c3ccccc3)CC2)c(C#N)c2c1CCC2	.	-7	-13	0	0.04	73*
Cc1cccc(NC(=S)N2N=CCC2c2ccccc2)c1 (centres undefined)	.	-6	-20	-7	.	15
O=C(CN1CCCCC1)NNc1nc(-c2ccccc2)c2cc(Br)ccc2n1	.	2	-14	-13	0.71	.
COc1cc([N+](=O)[O-])cc(/C=N/NC(=O)CSc2ccccn2)c1O	-0.48	-3	-13	-7	-0.88	.
CC(C)CCNC(=O)CCc1nnc(COc2ccccc2)o1	0.94	6	-1	-9	-0.28	4
CC(C)n1c(=O)[nH][nH]c1=S	.	-7	43*	-2	-0.053	.
CC(=O)Nc1sc2c(c1C(N)=O)CCC2	2.5*	2	-9	2	-0.17	-15
CC(NC(=O)C(=O)N/N=C\c1cccc([N+](=O)[O-])c1)c1ccccc1 (centres undefined)	0.74	-2	-7	4	0.58	4
CCOC(=O)c1c(CN2CCOCC2)oc2ccc(OC)cc12	0.62	-1	1	79*	0.95	-5
SMILES	ROMK mod	RBBP9 inhibitor	NCF1 inh	14-3-3 Bad inh	KCC2 mod	WT yeast gro inh
Cc1nc(-c2ccc(S(=O)(=O)NCc3cccnc3)s2)cs1	-0.32	-9	15	0	-0.079	.
O=C(Nc1nccs1)c1cccc(N2C(=O)c3cccc4c([N+](=O)[O-])ccc(c34)C2=O)c1	-1.2	1	19	77*[fluorescence artefact?]	-0.13	30
NNC(=O)/C(=N/Nc1ccccc1)S(=O)(=O)c1ccc(Cl)cc1	-0.21	7	-14	1	-4.2e-05	69*
CCOc1ccc(C(C)NC(=S)NC2CCCCC2)cc1OCC (centres undefined)	0.0087	-9	-9	-16	-0.021	33
CSc1sc(C(=O)Nc2ccc(F)cc2F)c2c1C=CCC2	0.58	-7	-8	-1	0.19	.
Cc1ccsc1C(=O)N1CCCC(C(=O)c2cc(F)ccc2F)C1 (centres undefined)	-0.2	7	0	-4	-1.2	-1
Cc1cc(C)c(S(=O)(=O)/N=C2/C=C(Sc3ncn[nH]3)C(=O)c3ccccc32)cc1C	-4.9*	8	54*	76*[fluorescence artefact?]	-0.57	26
COc1ccc(N/N=C(/C#N)S(=O)(=O)C(C)(C)C)cc1	-1.9	6	6	-24	0.17	-11
CC(=O)N1CCN(CC(=O)Nc2cc(S(=O)(=O)N3CCOCC3)ccc2C)CC1	-0.47	1	7	-8	0.53	-5
O=C(NC(=S)Nc1ccc(N2CCOCC2)cc1)c1ccco1	0.21	-8	-5	-15	11*	0
CCCCCc1cccnc1	.	6	9	-5	1.1	.
CCn1c(C(=O)OC)cc2c1ccn2-c1ccc(F)cc1	0.22	-7	2	-14	0.46	77*
Cc1cc(C)n2c(=S)[nH]nc2n1	.	13	40*	30	-0.83	-3
c1ccc(COC(CN2CCCCCC2)CN2CCCCCC2)cc1	-2.4	2	-11	2	0.67	.
CCNC(=O)COc1ccc(Br)cc1Cl	.	-6	-10	6	-0.31	7
CC(OC(=O)Cc1coc2ccc3ccccc3c12)C(=O)NC(N)=O (centres undefined)	.	-10	5	-4	-0.77	.
S=C(NCCSCc1ccc(Cl)c(Cl)c1)Nc1ccccc1	.	-23	.	.	.	.
COc1cc(CCC(=O)Nc2ccc(Cl)c(C(F)(F)F)c2)cc(OC)c1OC	-0.51	-2	-6	75*[fluorescence artefact?]	.	11
O=C(O)/C=C/C(=O)Nc1ccc(OC(F)(F)F)cc1Br	.	-4	0	0	-0.13	.
O=C(O)C1CCCN(S(=O)(=O)c2ccc(Br)s2)C1 (centres undefined)	0.59	-5	12	-1	1	-7
CCCNC(=S)Nc1ccc2nc(-c3ccccn3)c(-c3ccccn3)nc2c1	.	-4	1	-5	0.45	72*
CC1CCCCC1NC(=S)Nc1ccc(SC(F)F)cc1 (centres undefined)	-1	2	-16	-2	-1.3	69*
CSC1=NC(C)(C)C=C(/C=C/c2ccc(Cl)cc2)N1	0.12	-5	-11	-10	0.54	21
CCc1nn(C(C)C(=O)NCCc2ccc(OC)c(OC)c2)c(=O)c2cc3occc3n12 (centres undefined)	.	2	-14	89*	-0.84	-3
O=c1cc(C(F)(F)F)[nH]c2ccc(OC(F)(F)F)cc12	.	-2	-6	7	.	.
